Results as given in ChEMBL document CHEMBL1125106, “1-(Thienylalkyl)imidazole-2(3H)-thiones as potent competitive inhibitors of dopamine beta-hydroxylase” (J Med Chem, 1990).

Tests used:
[1] = DBH (dopamine beta-hydroxylase) activity expressed as Ki value determined by degree to which compound inhibited conversion of tyramine to octopamine
Outline: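 Bovine adrenal medulla DBH, purified in-house (sp act. 44 µmol/min/mg). Incubated at 37 °C, atmospheric pressure, in 0.2 M acetate pH 5.5 with 10 mM ascorbate, 20 mM fumarate, […] and 1300 units catalase. Octopamine formed from tyramine measured by reverse-phase HPLC with fluorescence detection (ex 275, em 315 nm). Six inhibitor and four substrate concentrations tested, DMSO ≤3% final, duplicates; Ki from Dixon analysis.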

[2] = target: T1, Dopamine beta-hydroxylase (Bos taurus, UniProt P15101); assay: Inhibitory activity against bovine adrenal dopamine beta-hydroxylase (DBH)
T1 sequence (P15101 whole entry): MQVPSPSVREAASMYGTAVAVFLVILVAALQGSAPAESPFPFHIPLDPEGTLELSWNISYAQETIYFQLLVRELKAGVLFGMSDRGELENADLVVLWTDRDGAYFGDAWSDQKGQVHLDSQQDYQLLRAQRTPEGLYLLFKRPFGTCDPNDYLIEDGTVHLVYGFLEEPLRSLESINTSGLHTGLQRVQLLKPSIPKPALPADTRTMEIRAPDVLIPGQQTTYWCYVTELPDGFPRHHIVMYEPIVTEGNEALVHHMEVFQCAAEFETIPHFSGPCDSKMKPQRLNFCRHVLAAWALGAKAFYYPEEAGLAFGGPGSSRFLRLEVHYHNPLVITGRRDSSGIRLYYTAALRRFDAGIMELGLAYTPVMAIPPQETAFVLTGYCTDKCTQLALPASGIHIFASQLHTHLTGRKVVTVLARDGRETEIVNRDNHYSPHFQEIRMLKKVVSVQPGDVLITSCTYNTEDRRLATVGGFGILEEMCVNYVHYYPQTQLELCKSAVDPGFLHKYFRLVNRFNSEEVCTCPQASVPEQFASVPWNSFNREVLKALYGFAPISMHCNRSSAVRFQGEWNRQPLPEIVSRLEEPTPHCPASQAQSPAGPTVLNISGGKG
Outline: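 Commercial bovine DBH, assayed by oxygen consumption on an oxygen electrode at 25.0 °C. Mixture contained 2 mM ascorbic acid, 10 mM sodium fumarate, catalase and 10 mM tyramine in 0.1 M sodium acetate pH 5.0. Rates corrected for nonenzymatic ascorbate oxidation. IC50 from duplicates in at least three separate experiments, mean ± SD.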

[3] = test system: Rattus norvegicus; assay: Duration of activity of compound in SHR (spontaneous hypertensive rat) at the dose of 25 mg/kg (po); type: functional
Outline: (§1)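 Conscious SHR with a carotid catheter externalized at the nape, allowed about 48 h to recover from surgery. Dosed po at 09:00 with vehicle (50% PEG 400) or compound suspension, with treatments reversed the next day in a cross-over design. Mean arterial pressure recorded as 5 min averages and compared with vehicle by paired t test (mean ± SEM, p<0.05).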

[4] = test system: Rattus norvegicus; assay: Duration of activity of compound in SHR (spontaneous hypertensive rat) at the dose of 100 mg/kg (po); type: functional; outline: as §1
[5] = test system: Rattus norvegicus; assay: Duration of activity of compound in SHR (spontaneous hypertensive rat) at the dose of 50 mg/kg (po); type: functional; outline: as §1
[6] = test system: Rattus norvegicus; assay: Mean arterial blood pressure was determined in SHR (spontaneous hypertensive rat) with administration at peroral dose of 25 mg/kg; type: functional; details: route oral; outline: as §1
[7] = test system: Rattus norvegicus; assay: Mean arterial blood pressure was determined in SHR (spontaneous hypertensive rat) with administration at the dose of 100 mg/kg (po); type: functional; outline: as §1
[8] = test system: Rattus norvegicus; assay: Mean arterial blood pressure was determined in SHR (spontaneous hypertensive rat) with administration at peroral dose of 50 mg/kg; type: functional; details: route oral; outline: as §1
[9] = test system: Rattus norvegicus; assay: Mean arterial blood pressure was determined in SHR (spontaneous hypertensive rat) with control at a peroral dose of 100 mg/kg; type: functional; details: route oral; outline: as §1
[10] = test system: Rattus norvegicus; assay: Mean arterial blood pressure was determined in SHR (spontaneous hypertensive rat) with control at a peroral dose of 25 mg/kg; type: functional; details: route oral; outline: as §1
[11] = test system: Rattus norvegicus; assay: Mean arterial blood pressure was determined in SHR (spontaneous hypertensive rat) with control at a peroral dose of 50 mg/kg; type: functional; details: route oral; outline: as §1
[12] = Antihypertensive activity as ability to increase tissue DA/NE ratio of mesenteric artery 6 hr after oral administration in fasted SHR (spontaneous hypertensive rat) at the dose of 25 mg/kg (po); type: functional
Outline: (§2)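 Male fasted SHR given compound orally as a suspension in 50% PEG 400 (0.4 mL/100 g), or vehicle alone. Killed 6 h after dosing. Mesenteric artery homogenized in 0.2 M HClO4 with DTT, EGTA and DHBA internal standard. Catecholamines adsorbed on alumina, eluted with 0.1 M H3PO4, and DA and NE quantified by reverse-phase HPLC. Ratio reported as mean ± SD and compared with vehicle by 2-tailed t test.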

[13] = Antihypertensive activity determined as ability to increase tissue DA/NE ratio of mesenteric artery 6 hr after oral administration in fasted SHR (spontaneous hypertensive rat); type: functional; outline: as §2
[14] = Antihypertensive activity was determined by its ability to increase DA/NE ratio of mesenteric artery 6 hr after oral administration in fasted SHR at the dose of 50 mg/kg (po); type: functional; outline: as §2
[15] = Antihypertensive activity was determined by its ability to increase DA/NE ratio of mesenteric artery 6 hr after oral administration in fasted SHR (spontaneous hypertensive rat) at the dose of 100 mg/kg (po); type: functional; outline: as §2

Row | Structure (SMILES) | Ki [1] | IC50 [2] | also measured
1 | Fc1cc(F)cc(Cn2cc[nH]c2=S)c1 | 60 nM | 210 nM | –
2 | Fc1ccc(Cn2ccnc2S)s1 | – | 4600 nM | –
3 | Sc1nccn1CCc1ccsc1 | 25 nM | 130 nM | –
4 | Cc1ccc(CCn2ccnc2S)s1 | 160 nM | 491 nM | –
5 | S=c1[nH]ccn1Cc1ccco1 | – | 6300 nM | –
6 | Sc1nccn1Cc1ccc(Cl)s1 | – | 1000 nM | –

Continued, in another order:

Row | Ki [1] | IC50 [2] | Structure (SMILES) | also measured
7 | 25.5 nM | 114 nM | Sc1nccn1CCc1cccs1 | Duration [3]: <1 h; Duration [4]: 20 h; Duration [5]: 8 h; Mean arterial blood pressure [6]: 137 mmHg; Mean arterial blood pressure [7]: 126 mmHg; Mean arterial blood pressure [8]: 137 mmHg; Mean arterial blood pressure [9]: 170 mmHg; Mean arterial blood pressure [10]: 148 mmHg; Mean arterial blood pressure [11]: 172 mmHg; DA/NE ratio [12]: 0.214; DA/NE ratio [13]: 0.072; DA/NE ratio [14]: 0.269; DA/NE ratio [15]: 0.333
8 | 740 nM | 4800 nM | Sc1nccn1Cc1cccs1 | –
9 | 1400 nM | 3600 nM | Sc1nccn1CCCCc1cccs1 | –
10 | 480 nM | 1900 nM | Sc1nccn1CCCc1cccs1 | –
11 | – | 5300 nM | Sc1nccn1Cc1ccsc1 | –
